697 NFkB inh – inhibitors of the PMA/ionomycin-induced NF-kB reporter in 697 B cells. 697 B-cell NF-kB luciferase reporter, 16 h. inhibition, % at 4 µM. AID 435022. hit rate 0.33% among 330,000; in the data active means inhibition above about 35%
FGF22 binding – binders of recombinant human FGF22 by thermal shift; Q9HCT0; SYPRO orange fluorescence; percent of sucrose octasulfate shift, DMSO zero; activity (Tm shift, normalised), % at 9.99 µM; hit rate 1.5% among 340,000;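 active means mean Tm shift, scaled 0 neutral to 100 positive control, at about 1.3% or above, every replicate too, limit read from the data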
Target sequence (Q9HCT0 whole entry, looked up): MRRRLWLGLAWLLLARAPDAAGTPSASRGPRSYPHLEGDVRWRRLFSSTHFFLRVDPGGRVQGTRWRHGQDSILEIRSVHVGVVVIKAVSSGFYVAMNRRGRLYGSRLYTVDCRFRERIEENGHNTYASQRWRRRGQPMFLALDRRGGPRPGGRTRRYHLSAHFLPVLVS
Jurkat NFkB inh – lowers PMA/ionomycin-induced NF-kB signal in Jurkat cells. PMA/ionomycin-induced NF-kB luciferase reporter, luminescence. inhibition, % at 4 µM. hit rate 0.53% among 330,000; in the data active means inhibition above about 50%
miR122 inh – inhibitors of miR-122 in Huh7 cells; AID 602342; Huh7 miR-122 Renilla luciferase sensor, 48 h; neutral wells = 0, positive control = 100; activation (reporter increase), % at 12.5 µM; hit rate 0.3% among 340,000;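 active means mean replicate activation score at least 90 and every replicate individually at or above 90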;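 further: higher luciferase means less miR-122 activity so hits act as miR-122 inhibitors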
NR2E3 ag-1 – agonists of human NR2E3 nuclear receptor; Q9Y5X4; CHO-S Gal4-NCOR/VP16-NR2E3 two-hybrid, luciferase; inhibition of corepressor binding, % at 3.98 µM; hit rate 0.35% among 360,000;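 active means inhibition above the mean of all tested compounds plus 3 SD, cut at about 70% in these data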;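 further: 0% = DMSO with NR2E3 transfected cells and 100% = cells lacking NR2E3 construct; higher means lower luciferase signal from less NR2E3 corepressor binding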
Target sequence (Q9Y5X4 whole entry, looked up, the tested form may be a part): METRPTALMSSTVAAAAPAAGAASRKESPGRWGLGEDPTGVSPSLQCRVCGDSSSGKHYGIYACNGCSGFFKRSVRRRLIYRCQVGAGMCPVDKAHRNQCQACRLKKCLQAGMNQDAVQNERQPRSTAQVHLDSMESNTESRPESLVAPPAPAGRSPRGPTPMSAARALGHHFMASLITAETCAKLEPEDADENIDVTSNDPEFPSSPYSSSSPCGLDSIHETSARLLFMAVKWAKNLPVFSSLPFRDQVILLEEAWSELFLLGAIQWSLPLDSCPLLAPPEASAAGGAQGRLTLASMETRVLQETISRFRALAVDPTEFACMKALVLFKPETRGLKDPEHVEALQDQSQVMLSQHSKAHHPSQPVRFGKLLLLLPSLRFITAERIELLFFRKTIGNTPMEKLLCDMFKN
NR2E3 ag-2 – activates human photoreceptor nuclear receptor NR2E3. Q9Y5X4. GST-NR2E3/biotin-RetCOR TR-FRET, 1536-well. inhibition of corepressor binding, % at 4.78 µM. hit rate 0.12% among 320,000;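 active means percent inhibition above the cutoff of mean plus 3 SD of all tested compounds, set per screening campaign, cut at about 20% in these data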;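 further: 0% = DMSO wells and 100% = biotin wells as full block of FRET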
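Material: NR2E3–RetCOR corepressor complex / Incubation: Compound–protein incubation for 5 h at 4 °C / Dosing: compound at 4.8 µM, single dose / Detection: time-resolved FRET / Benchmarks: high control biotin, low control 0.6% DMSO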
An asterisk follows results filed as active; ? = inconclusive; / = not tested or not shown; [ ] = dose if it differs, or a comment. Hits are enriched below; roughly 2.2% of the tested compounds scored in any of these assays.

SMILES	697 NFkB inh	FGF22 binding	Jurkat NFkB inh	miR122 inh	NR2E3 ag-1	NR2E3 ag-2
CN1CC(c2ccccc2Cl)C2(COc3ccccc3C2=O)C12C(=O)Nc1ccccc12 (configuration not stated)	-13	/	6	117*	2	-1
O=C(NCC[C@@H]1CC[C@@H](NC(=O)c2cnccn2)[C@H](CO)O1)Nc1ccc(F)cc1	/	0	/	/	/	/
CCC(=O)Nc1ccc(S(=O)(=O)NCCc2ccccc2)cc1	10	/	10	?	1	1
CCOc1ccc(CSC2=NCCN2)cc1Cl	6	/	3	277*	-28	2
CC(C)c1cn(CC[C@H]2CC[C@@H](NS(=O)(=O)c3ccc(F)cc3)[C@@H](CO)O2)nn1	/	0	/	/	/	/
Cc1cc(C)cc(NC(=O)C2CCN(c3nccs3)CC2)c1	-8	/	-3	128*	13	2
Cc1cc(NC(=O)c2ccccc2F)nc2c1c(=O)oc1ccccc12	11	44*	10	-8	-19	0
CCOc1cc(CNCCCN2CCOCC2)ccc1OCC(=O)NC(C)(C)C	5	42	10	6	4	1
Fc1ccc(NC(=S)NCCN2CCOCC2)c(F)c1F	18	43*	-15	/	-4	-1
C=CCc1cc(Cl)ccc1OCCCNCCO	13	44*	4	/	-20	2
CNC[C@@H]1OCCCC[C@H](C)Oc2ccc(NC(=O)Nc3ccc(C(F)(F)F)cc3)cc2C(=O)N([C@@H](C)CO)C[C@H]1C	/	/	/	-5[16.7 µM]	/	/
O=c1c2ccccc2sn1-c1ccc(F)cc1	-1	0	-23	2	41	2
CCCc1nc2sc3c(c2c(=O)[nH]1)CCCC3	23	43*	-11	/	-2	2
N#Cc1c(-c2ccccc2)nc(SCC(=O)Nc2ccccc2)[nH]c1=O	/	/	/	0	-12	11
COc1ccc(/C=C(\NC(=O)c2ccc(C)cc2)C(=O)NCCN2CCOCC2)cc1	6	1.4*	8	/	-27	3
CC1CCc2nc(NC(=O)Cc3cccs3)sc2C1 (configuration not stated)	-101	/	-105	-6	-118	1
CN(Cc1c(C(=O)N2CCc3ccccc3C2)nc2ccc(Cl)cn12)C(C1CC1)C1CC1	-17	43*	4	/	-26	-3
Cc1ccc(N(Cc2ccc(C(=O)NCC3CCCO3)cc2)S(C)(=O)=O)cc1C (configuration not stated)	-3	43*	-9	/	8	2
C[C@@H]1CN([C@@H](C)CO)C(=O)Cc2cc(NC(=O)c3ccncc3)ccc2O[C@H]1CN(C)S(=O)(=O)c1cccs1	/	0	/	-1[16.7 µM]	/	/
COc1ccc(C2C(C(=O)c3ccc(C)o3)=C(O)C(=O)N2Cc2cccnc2)cc1 (configuration not stated)	2	0	-6	-2	-22	11
O=C(N/N=C/c1cccnc1)c1cc(-c2ccc(Cl)cc2)nc2ccccc12	-7	0	4	-1	-42	3
Cc1ccc(S(=O)(=O)NC(=O)Nc2c(C)n(C)n(-c3ccccc3)c2=O)cc1	18	0	-1	-2	-3	-2
COc1cc(C(=O)N2CC(=O)Nc3ccccc32)cc(OC)c1OC	/	0	/	40	-9	/
O=C(Nc1ccc(F)cc1)N1CCCCN2[C@H](CO)[C@@H](c3ccc(-c4cccc(F)c4)cc3)[C@H]2C1	/	0	/	-4[16.7 µM]	/	/
CCNC(=O)[C@H]1[C@H](CO)[C@H]2Cn3c(ccc(-c4cccc(F)c4)c3=O)[C@H]2N1C(=O)Cc1cccnc1	/	0	/	8[16.7 µM]	/	/
SMILES	697 NFkB inh	FGF22 binding	Jurkat NFkB inh	miR122 inh	NR2E3 ag-1	NR2E3 ag-2
Cc1cc(C(=O)Nc2cccc3c2O[C@@H](CN(C)Cc2ccc(C(F)(F)F)cc2)[C@H](C)CN([C@H](C)CO)C3=O)n(C)n1	/	0	/	127*[16.7 µM]	/	/
O=C1OC(Cc2ccccc2)(c2ccccc2)c2ccccc21 (configuration not stated)	/	44*	/	/	-25	/
O=C(c1ccc(Cl)cc1[N+](=O)[O-])N1CCc2ccccc2C1	-19	43*	0	-2	12	2
Cc1cccc(NC(=O)CN2C(=O)N/C(=C/c3cc(C)n(C)c3C)C2=O)c1	/	44*	/	/	16	/
CCOc1cccc(-c2cc(N3CCN(CCO)CC3)n3nccc3n2)c1	/	1	/	1	19	/
CCN(CC)C(=O)C1=C(C)N(Cc2ccccc2)C(=O)C(CC(=O)NC2CCCCC2)C1 (configuration not stated)	/	44*	/	-5	8	/
COc1ccc(NS(=O)(=O)c2cc(NC(=O)c3cnccn3)ccc2N2CCCC2)cc1	7	1	33	104*	-12	-4
C[C@@H]1CCCCO[C@@H](CN(C)Cc2ccccc2)[C@@H](C)CN([C@@H](C)CO)C(=O)c2cc(NC(=O)Nc3cccc4ccccc34)ccc2O1	/	-1	/	3[16.7 µM]	/	/
c1ccc(CSCc2ccccc2)cc1	10	0	-7	-5	12	-2
Cc1ccc(S(=O)(=O)Nc2ccc(S(=O)(=O)Nc3cc(C)nc(C)n3)cc2)cc1	13	43*	5	/	1	-1
CCC(=O)Nc1ccc2c(c1)OC[C@@H](C)N(CC1CCCCC1)C[C@H](C)[C@@H](OC)CN(C)C2=O	/	/	/	6[16.7 µM]	/	/
CCOC(=O)C1=C(C)N(C)C(=O)NC1c1cc2c(cc1[N+](=O)[O-])OCO2 (configuration not stated)	0	44*	10	3	-13	4
C[C@@H]1CN([C@H](C)CO)C(=O)c2cc(NC(=O)C3CCCCC3)ccc2O[C@H]1CN(C)Cc1ccc(-c2ccccc2)cc1	/	0	/	-1[16.7 µM]	/	/
O=C(COC(=O)c1c[nH]c(=O)[nH]c1=O)Nc1ccccc1F	5	43*	-8	/	-22	0
O=C(O)CCc1nn2c3ccccc3n(CC(=O)c3ccccc3)c2nc1=O	19	/	8	-4	-16	-1
NC(=O)CC(NC(=O)Cc1cccc2ccccc12)c1ccc(NC2CC3CCC2C3)c([N+](=O)[O-])c1 (configuration not stated)	17	0	15	5	-45	-1
CCCNC(=O)C[C@H]1CC[C@@H]2[C@@H](COc3ccc(NC(=O)C4CCCC4)cc3C(=O)N2C)O1	/	0	/	0[16.7 µM]	/	/
O=C(NC1CCCCC1c1ccccc1)c1ccccc1 (configuration not stated)	/	44*	/	/	-16	/
COc1ccc(C=NNc2nc3ccccc3s2)cc1	/	0	/	/	-138	/
O=C(C1CC1)N1C[C@H]2[C@@H](c3ccccc31)[C@H](CO)N2C(=O)Cc1ccccn1	/	0	/	0[16.7 µM]	/	/
Cc1ccc(S(=O)(=O)Nc2cccc3c2O[C@@H](CN(C)Cc2ccc(Cl)c(Cl)c2)[C@H](C)CN([C@H](C)CO)C3=O)cc1	/	-1	/	110*[16.7 µM]	/	/
Fc1ccc2cnc(-c3ccccc3F)cc2c1	-93	0	-64	-1	-31	/
